According to ChEMBL document CHEMBL4043182, “On the synthesis of quinone-based BODIPY hybrids: New insights on antitumor activity and mechanism of action in cancer cells” (Bioorg Med Chem Lett, 2017):

Assays:
L929 [1] = test: Antiproliferative activity against mouse L929 cells at 0.04 to 40.92 uM after 24 to 72 hrs by MTT assay; format: cell-based; settings: l929, 40.92 µM
Summary of the method: (§1)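 MTT reduction: cancer lines plated at 0.7×10^5 to 0.3×10^6 cells/well, V79 and L929 fibroblasts at 0.5×10^5 cells/well. Compounds in DMSO (0.1%) were given for 24 h at 0.04–40.92 µM or 72 h at 0.04–8.19 µM. Fresh medium with 0.5 mg/mL MTT was added for 3 h, then formazan was dissolved in DMSO and read at 595 nm as % of control. IC50 came from nonlinear regression with 95% CI. Doxorubicin (0.001–1.06 µM) was the positive control. Triplicate, ≥3 repeats.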

[2] = Selectivity index, ratio of IC50 for mouse L929 cells to IC50 for human HL60 cells; format: functional
Summary of the method: (§2)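 Selectivity index is the ratio of the IC50 in a non-cancer murine line (V79 or L929) to the IC50 in the cancer line. […] MTT was 0.5 mg/mL for 3 h, formazan dissolved in DMSO and read at 595 nm as % of control. IC50s were derived by nonlinear regression; triplicate, at least three repeats.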

V79 [3] = test: Antiproliferative activity against chinese hamster V79 cells at 0.04 to 40.92 uM after 24 to 72 hrs by MTT assay; format: cell-based, Cricetulus griseus; settings: v79, 40.92 µM; summary of the method: as §1
Jurkat [4] = test: Induction of oxidative stress in human Jurkat cells assessed as GSH to GSSG ratio at 5 uM after 24 hrs by spectrophotometric analysis (reference value: 3.81 +/- 0.22 microg/mg); format: functional
Jurkat [5] = test: Antiproliferative activity against human Jurkat cells after 24 to 72 hrs by MTT assay; format: functional, cell-based; summary of the method: as §1
MDA-MB-435 = test: Antiproliferative activity against human MDA-MB-435 cells after 72 hrs by MTT assay; format: functional, cell-based; settings: MDA-MB-435, 72 h; summary of the method: as §1
Jurkat [6] = test: Induction of oxidative stress in human Jurkat cells assessed as total GSH levels at 5 uM treated 24 hrs post NAC addition measured after 24 hrs by spectrophotometric analysis (reference value: 3.02 +/- 0.21 microg/mg); format: functional
Summary of the method: (§3)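 Cells were pretreated 24 h with 5 mM NAC, then exposed 24 h to test compound at 5 µM. Controls received 0.1% DMSO. Extracts were prepared by sonication and HClO4 precipitation, then neutralized with KOH. Total glutathione was read by DTNB/glutathione reductase/NADPH rate at 412 nm. GSSG was measured after 4-vinylpyridine (0.1%, 1 h, RT) and GSH derived by difference. Values are normalized to protein, triplicates, three independent runs.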

HL-60 [7] = test: Induction of oxidative stress in human HL60 cells assessed as total intracellular thiol levels at 5 uM after 24 hrs by spectrophotometric analysis (reference value: 3.61 +/- 0.22 microg/mg); format: functional
HL-60 [8] = test: Induction of oxidative stress in human HL60 cells assessed as total intracellular thiol levels at 5 uM treated 24 hrs post NAC addition measured after 24 hrs by spectrophotometric analysis (reference value: 3.61 +/- 0.22 microg/mg); format: functional; summary of the method: as §3
SF-295 [9] = test: Antiproliferative activity against human SF295 cells after 72 hrs by MTT assay; format: functional, cell-based; settings: SF-295, 72 h; summary of the method: as §1
HL-60 [10] = test: Induction of oxidative stress in human HL60 cells assessed as GSH to GSSG ratio at 5 uM after 24 hrs by spectrophotometric analysis (reference value: 4.53 +/- 0.55 microg/mg); format: functional
HCT-116 [11] = test: Antiproliferative activity against human HCT116 cells after 72 hrs by MTT assay; format: functional, cell-based; settings: HCT-116, 72 h; summary of the method: as §1
[12] = Selectivity index, ratio of IC50 for mouse L929 cells to IC50 for human Jurkat cells; format: functional; summary of the method: as §2
HL-60 [13] = test: Induction of oxidative stress in human HL60 cells assessed as total GSH levels at 5 uM after 24 hrs by spectrophotometric analysis (reference value: 3.01 +/- 0.11 microg/mg); format: functional
SW-620 = test: Antiproliferative activity against human SW620 cells after 72 hrs by MTT assay; format: functional, cell-based; settings: SW-620, 72 h; summary of the method: as §1
HL-60 [14] = test: Induction of oxidative stress in human HL60 cells assessed as total GSSG levels at 5 uM treated 24 hrs post NAC addition measured after 24 hrs by spectrophotometric analysis (reference value: 0.66 +/- 0.17 microg/mg); format: functional; summary of the method: as §3
L929 [15] = test: Antiproliferative activity against mouse L929 cells after 72 hrs by MTT assay; format: cell-based; settings: L929, 72 h; summary of the method: as §1
PC-3 [16] = test: Antiproliferative activity against human PC3 cells after 72 hrs by MTT assay; format: functional, cell-based; settings: PC-3, 72 h; summary of the method: as §1
HL-60 [17] = test: Antiproliferative activity against human HL60 cells after 24 to 72 hrs by MTT assay; format: functional, cell-based; summary of the method: as §1
Jurkat [18] = test: Induction of oxidative stress in human Jurkat cells assessed as total intracellular thiol levels at 5 uM treated 24 hrs post NAC addition measured after 24 hrs by spectrophotometric analysis (reference value: 3.87 +/- 0.55 microg/mg); format: functional; summary of the method: as §3
Jurkat [19] = test: Induction of oxidative stress in human Jurkat cells assessed as GSH to GSSG ratio at 5 uM treated 24 hrs post NAC addition measured after 24 hrs by spectrophotometric analysis (reference value: 3.81 +/- 0.22 microg/mg); format: functional; summary of the method: as §3
Jurkat [20] = test: Induction of oxidative stress in human Jurkat cells assessed as total GSSG levels at 5 uM after 24 hrs by spectrophotometric analysis (reference value: 0.78 +/- 0.33 microg/mg); format: functional
V79 [21] = test: Antiproliferative activity against chinese hamster V79 cells after 72 hrs by MTT assay; format: cell-based; settings: Cricetulus griseus, V79, 72 h; summary of the method: as §1
HL-60 [22] = test: Induction of oxidative stress in human HL60 cells assessed as total GSSG levels at 5 uM after 24 hrs by spectrophotometric analysis (reference value: 0.66 +/- 0.17 microg/mg); format: functional
[23] = Selectivity index, ratio of IC50 for chinese hamster V79 cells to IC50 for human Jurkat cells; format: functional; summary of the method: as §2
HL-60 [24] = test: Induction of oxidative stress in human HL60 cells assessed as total GSH levels at 5 uM treated 24 hrs post NAC addition measured after 24 hrs by spectrophotometric analysis (reference value: 3.01 +/- 0.11 microg/mg); format: functional; summary of the method: as §3
Jurkat [25] = test: Induction of oxidative stress in human Jurkat cells assessed as total intracellular thiol levels at 5 uM after 24 hrs by spectrophotometric analysis (reference value: 3.87 +/- 0.55 microg/mg); format: functional
Jurkat [26] = test: Induction of oxidative stress in human Jurkat cells assessed as total GSH levels at 5 uM after 24 hrs by spectrophotometric analysis (reference value: 3.02 +/- 0.21 microg/mg); format: functional
HL-60 [27] = test: Induction of oxidative stress in human HL60 cells assessed as GSH to GSSG ratio at 5 uM treated 24 hrs post NAC addition measured after 24 hrs by spectrophotometric analysis (reference value: 4.53 +/- 0.55 microg/mg); format: functional; summary of the method: as §3
Jurkat [28] = test: Induction of oxidative stress in human Jurkat cells assessed as total GSSG levels at 5 uM treated 24 hrs post NAC addition measured after 24 hrs by spectrophotometric analysis (reference value: 0.78 +/- 0.33 microg/mg); format: functional; summary of the method: as §3
[29] = Selectivity index, ratio of IC50 for chinese hamster V79 cells to IC50 for human HL60 cells; format: functional; summary of the method: as §2
[30] = Drug uptake in lysosomes of human PC3 cells at 5 uM after 10 mins by LysoTracker Red dye-based confocal microscopic analysis; format: ADME, cell-based; settings: pc-3, 10 min
Summary of the method: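 PC3 cells were grown in DMEM with 10% FBS, antibiotics and 2 mM L-glutamine at 37 °C, 5% CO2. Cells were incubated with compound (5 µM) plus LysoTracker Red or MitoTracker Red for 10 min at 37 °C. Live cells were imaged in phenol red-free DMEM by confocal microscopy with a 40X oil objective, exciting at 488 nm (compound) and 543 nm (tracker dyes).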

PC-3 [31] = test: Cytotoxicity against human PC3 cells after 24 hrs in absence of GSH-OEt by MTT assay; format: functional, cell-based; settings: PC-3, 24 h
Summary of the method: (§4)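 24 h MTT exposure (0.04–40.92 µM in 0.1% DMSO), with or without co-treatment with GSH ethyl ester (15 mM) to gauge the ROS contribution. MTT was 0.5 mg/mL for 3 h, with formazan dissolved in DMSO and absorbance at 595 nm expressed as % of control. Triplicate, repeated at least three times.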

PC-3 [32] = test: Cytotoxicity against human PC3 cells after 24 hrs in presence of GSH-OEt by MTT assay; format: functional, cell-based; settings: PC-3, 24 h; summary of the method: as §4
SF-295 [33] = test: Cytotoxicity against human SF295 cells after 24 hrs in presence of GSH-OEt by MTT assay; format: functional, cell-based; settings: SF-295, 24 h; summary of the method: as §4
L929 [34] = test: Cytotoxicity against mouse L929 cells after 24 hrs in presence of GSH-OEt by MTT assay; format: cell-based; settings: L929, 24 h; summary of the method: as §4
HCT-116 [35] = test: Cytotoxicity against human HCT116 cells after 24 hrs in absence of GSH-OEt by MTT assay; format: functional, cell-based; settings: HCT-116, 24 h; summary of the method: as §4
L929 [36] = test: Cytotoxicity against mouse L929 cells after 24 hrs in absence of GSH-OEt by MTT assay; format: cell-based; settings: L929, 24 h; summary of the method: as §4
SF-295 [37] = test: Cytotoxicity against human SF295 cells after 24 hrs in absence of GSH-OEt by MTT assay; format: functional, cell-based; settings: SF-295, 24 h; summary of the method: as §4
HCT-116 [38] = test: Cytotoxicity against human HCT116 cells after 24 hrs in presence of GSH-OEt by MTT assay; format: functional, cell-based; settings: HCT-116, 24 h; summary of the method: as §4

## CC1=CC(C)=[N+]2C1=C(c1ccc(OCc3cn(C4C5=C(OC4(C)C)c4ccccc4C(=O)C5=O)nn3)cc1)c1c(C)cc(C)n1[B-]2(F)F (configuration not stated)
L929 [1]
  Activity: Non-Toxic
[2]
  Ratio IC50: >8.5
V79 [3]
  Activity: Non-Toxic
Jurkat [4]
  Activity: 0.21 µg/mg
Jurkat [5]
  IC50: 0.94 µM
MDA-MB-435
  IC50: > 7.72 µM
Jurkat [6]
  Activity: 1.58 µg/mg
HL-60 [7]
  Activity: 3.01 µg/mg
HL-60 [8]
  Activity: 2.83 µg/mg
SF-295 [9]
  IC50: > 7.72 µM
HL-60 [10]
  Activity: 0.31 µg/mg
HCT-116 [11]
  IC50: 2.85 µM
[12]
  Ratio IC50: >8.5
HL-60 [13]
  Activity: 0.72 µg/mg
SW-620
  IC50: > 7.72 µM
HL-60 [14]
  Activity: 1.47 µg/mg
L929 [15]
  IC50: > 7.72 µM
PC-3 [16]
  IC50: 2.39 µM
HL-60 [17]
  IC50: 0.92 µM
Jurkat [18]
  Activity: 3.11 µg/mg
Jurkat [19]
  Activity: 1.08 µg/mg
Jurkat [20]
  Activity: 2.57 µg/mg
V79 [21]
  IC50: > 7.72 µM
HL-60 [22]
  Activity: 2.18 µg/mg
[23]
  Ratio IC50: >8.5
HL-60 [24]
  Activity: 1.19 µg/mg
Jurkat [25]
  Activity: 3.28 µg/mg
Jurkat [26]
  Activity: 0.6 µg/mg
HL-60 [27]
  Activity: 0.76 µg/mg
Jurkat [28]
  Activity: 1.44 µg/mg
[29]
  Ratio IC50: >8.5
[30]
  Drug uptake: Metabolite_Detected

## CC1(C)OC2=C(C(=O)c3ccccc3C2=O)C1n1cc(CNC2=[N+]3C(=C(c4ccccc4)c4ccc(Cl)n4[B-]3(F)F)C=C2)nn1 (configuration not stated)
PC-3 [31]
  IC50: > 40 µM
PC-3 [32]
  IC50: > 40 µM
MDA-MB-435
  IC50: > 8.1 µM
SF-295 [33]
  IC50: > 40 µM
L929 [34]
  IC50: > 40 µM
SF-295 [9]
  IC50: > 8.1 µM
HCT-116 [35]
  IC50: > 40 µM
HCT-116 [11]
  IC50: > 8.1 µM
SW-620
  IC50: > 8.1 µM
L929 [36]
  IC50: > 40 µM
L929 [15]
  IC50: > 8.1 µM
PC-3 [16]
  IC50: > 8.1 µM
SF-295 [37]
  IC50: > 40 µM
V79 [21]
  IC50: > 8.1 µM
HCT-116 [38]
  IC50: > 40 µM

## O=C1C2=C(OC(Cn3cc(CNc4ccc5n4[B-](F)(F)[N+]4=C(Cl)C=CC4=C5c4ccccc4)nn3)C2)C(=O)c2ccccc21 (configuration not stated)
PC-3 [31]
  IC50: > 40 µM
PC-3 [32]
  IC50: > 40 µM
MDA-MB-435
  IC50: > 8.19 µM
SF-295 [33]
  IC50: > 40 µM
L929 [34]
  IC50: > 40 µM
SF-295 [9]
  IC50: > 8.19 µM
HCT-116 [35]
  IC50: > 40 µM
HCT-116 [11]
  IC50: > 8.19 µM
SW-620
  IC50: > 8.19 µM
L929 [36]
  IC50: > 40 µM
L929 [15]
  IC50: > 8.19 µM
PC-3 [16]
  IC50: > 8.19 µM
SF-295 [37]
  IC50: > 40 µM
V79 [21]
  IC50: > 8.19 µM
HCT-116 [38]
  IC50: > 40 µM
